Assay results from ChEMBL document CHEMBL3046203, “Bioactivity-guided fractionation and GC/MS fingerprinting of Angelica sinensis and Angelica archangelica root components for antifungal and mosquito deterrent activity” (2009).
The source made the active and inactive calls. No cut-off for these calls is given here.

Experiments:
[1] = test system: Colletotrichum gloeosporioides; assay: Antifungal activity against Colletotrichum gloeosporioides assessed as as appearance of diffuse zone of inhibition at 2 mM in 2 uL solution by direct bio-autography assay1; type: functional, organism-based
[2] = test system: Colletotrichum gloeosporioides; assay: Antifungal activity against Colletotrichum gloeosporioides assessed as as appearance of diffuse zone of inhibition at 2 mM in 2 uL solution by direct bio-autography assay; type: functional, organism-based
Colletotrichum acutatum = assay: Antifungal activity against Colletotrichum acutatum assessed as appearance of diffuse zone of inhibition at 2 mM in 2 uL solution by direct bio-autography assay; type: functional, organism-based
Anopheles stephensi = assay: Feeding deterrent activity against Anopheles stephensi assessed as proportion of mosquitoes not biting at 25 nmol/cm2 cloth relative to untreated control; type: functional
Procedure, shortened: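 Klun and Debboun in vitro module assay with mated nulliparous An. stephensi females (Delhi strain, 5-15 d old), given water only for 24 h before testing. Compounds were applied in ethanol to organdy cloth at 25 nmol/cm2 against an ethanol-treated control cloth. Conditions were 24-26 °C and 24-51% RH, 1300-1600 h, with 100 females (20 replicates). The proportion not biting was scored.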

Aedes aegypti = assay: Feeding deterrent activity against Aedes aegypti liverpool assessed as proportion of mosquitoes not biting at 25 nmol/cm2 cloth relative to untreated control; type: functional
Procedure, shortened: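 In vitro Klun and Debboun module assay with mated nulliparous Ae. aegypti females (red eye Liverpool strain, 5-15 d old), denied water for 24 h before testing. Treatments in ethanol were applied to organdy cloth at 25 nmol/cm2, with an ethanol-treated cloth as control. Testing ran at 24-26 °C and 24-51% RH, 1300-1600 h, using 85 females (17 replicates). Read-out was the proportion not biting.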

SMILES: Cc1cc(C2CC2)nc(Nc2ccccc2)n1
- growth inhibition (GI) [1]: Active
- growth inhibition (GI) [2]: Active
- growth inhibition (GI) (Colletotrichum acutatum): Active

SMILES: CO/C=C(/C(=O)OC)c1ccccc1Oc1cc(Oc2ccccc2C#N)ncn1
- growth inhibition (GI) [2]: Active
- growth inhibition (GI) (Colletotrichum acutatum): Active

SMILES: CCC/C=C1\OC(=O)C2=C1CCC=C2 [LIGUSTILIDE]
- Ratio (Anopheles stephensi): 0.66
- Ratio (Aedes aegypti): 0.79

SMILES: CCCCNC(=O)n1c(NC(=O)OC)nc2ccccc21
- growth inhibition (GI) [2]: Active
- growth inhibition (GI) (Colletotrichum acutatum): Active

SMILES: CC1=CCC[C@@H]2[C@@](C)(CC=O)[C@H](C)CC[C@@]12C [CALLICARPENAL]
- Ratio (Anopheles stephensi): 0.72
- Ratio (Aedes aegypti): 0.91

SMILES: CCN(CC)C(=O)c1cccc(C)c1 [DIETHYLTOLUAMIDE]
- Ratio (Anopheles stephensi): 0.51
- Ratio (Aedes aegypti): 0.67
